Data from ChEMBL document CHEMBL5678818, “Discovery of potent SOS1 inhibitors that block RAS activation via disruption of the RAS-SOS1 interaction” (Proc Natl Acad Sci U S A, 2019).
Active and inactive are the calls of the source. The rule behind the calls is not given here.

Legend:
[1] = biological target: T1, Son of sevenless homolog 1 (Homo sapiens) (UniProt Q07889); test: Inhibition of SOS1 in human Calu-1 cells assessed as pERK level incubated for 24 hrs by HTRF analysis relative to control; assay type: cell-based; set-up: scale not given: the % may be the effect or the level left
T1 sequence (whole entry): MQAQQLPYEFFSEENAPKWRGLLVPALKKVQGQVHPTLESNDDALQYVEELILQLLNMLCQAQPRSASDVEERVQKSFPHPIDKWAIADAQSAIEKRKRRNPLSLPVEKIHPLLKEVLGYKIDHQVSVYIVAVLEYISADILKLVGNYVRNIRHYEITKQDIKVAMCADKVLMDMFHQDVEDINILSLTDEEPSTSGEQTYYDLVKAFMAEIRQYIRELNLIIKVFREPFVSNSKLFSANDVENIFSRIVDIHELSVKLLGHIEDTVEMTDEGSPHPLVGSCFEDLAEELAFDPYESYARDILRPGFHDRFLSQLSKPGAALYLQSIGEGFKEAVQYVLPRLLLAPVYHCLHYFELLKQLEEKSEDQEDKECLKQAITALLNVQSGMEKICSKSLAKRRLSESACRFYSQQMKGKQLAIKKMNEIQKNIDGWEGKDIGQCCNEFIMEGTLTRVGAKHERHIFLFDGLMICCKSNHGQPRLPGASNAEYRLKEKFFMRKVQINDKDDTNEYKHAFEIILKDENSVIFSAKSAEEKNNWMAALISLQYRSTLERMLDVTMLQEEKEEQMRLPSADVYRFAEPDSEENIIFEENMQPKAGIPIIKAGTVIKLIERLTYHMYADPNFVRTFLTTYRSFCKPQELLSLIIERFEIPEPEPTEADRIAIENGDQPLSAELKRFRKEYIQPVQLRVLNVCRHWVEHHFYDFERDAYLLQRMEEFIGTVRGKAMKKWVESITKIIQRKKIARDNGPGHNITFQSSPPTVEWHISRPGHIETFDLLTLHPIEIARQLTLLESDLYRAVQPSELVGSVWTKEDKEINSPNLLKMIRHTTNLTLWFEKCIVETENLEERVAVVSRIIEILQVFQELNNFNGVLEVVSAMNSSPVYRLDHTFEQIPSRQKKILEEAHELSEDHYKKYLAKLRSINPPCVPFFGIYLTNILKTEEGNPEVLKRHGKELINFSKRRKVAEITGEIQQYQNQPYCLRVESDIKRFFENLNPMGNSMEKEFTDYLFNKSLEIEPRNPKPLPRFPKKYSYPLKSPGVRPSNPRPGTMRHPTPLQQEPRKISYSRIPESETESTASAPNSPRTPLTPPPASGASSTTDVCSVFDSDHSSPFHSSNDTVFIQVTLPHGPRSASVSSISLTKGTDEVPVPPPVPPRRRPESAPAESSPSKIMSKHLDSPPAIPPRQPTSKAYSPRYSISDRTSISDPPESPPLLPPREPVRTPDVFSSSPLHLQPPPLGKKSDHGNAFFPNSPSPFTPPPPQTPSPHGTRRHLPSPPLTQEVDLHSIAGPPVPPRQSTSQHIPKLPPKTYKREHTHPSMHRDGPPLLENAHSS

Homo sapiens [2] = species on record: Homo sapiens; test: (§1) Stabilization of N-terminal His10-tagged recombinant human KRAS G12C/C118S mutant (1 to 169 residues) expressed in Escherichia coli/N-terminal His10-tagged wild-type recombinant human SOS1 catalytic domain (564 to 1049 residues) expressed in Escherichia coli by HTRF analysis
Method in brief: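 HTRF equilibrium-binding read-out of KRASG12C_C118S with SOS1cat, detected by fluorescently labelled antibodies including a terbium donor. Signal normalized with DMSO control as 100% and no-SOS1cat wells as 0%. Data are mean ± SD, n = 4.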

[3] = tested on: SOS1-KRAS (Homo sapiens), Q07889+P01116 [G12C]; test: Binding affinity to N-terminal GST-tagged recombinant human KRAS G12C mutant (1 to 169 residues) expressed in Escherichia coli/N-terminal His10-tagged wild-type recombinant human SOS1 catalytic domain (564 to 1049 residues) expressed in Escherichia coli at 200 uM by STD-NMR analysis
Homo sapiens [4] = species on record: Homo sapiens; test: as §1, with “coli/Series S C1 sensor chip-immobilized biotinylated N-terminal” for “coli/N-terminal”, “coli at 100 to 500 uM measured for 360 secs” for “coli”, “SPR” for “HTRF”; conditions: dose 100-500 µM, time 360.0 sec
Method in brief: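 SOS1cat is immobilized on the chip, and 250 nM KRASG12C_C118S is flowed over with or without test compound. Compound alone at 100, 250 and 500 µM is also injected to gauge unspecific binding to SOS1cat. Buffer injection serves as the blank.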

[5] = tested on: GTPase KRas (Homo sapiens), P01116 [G12C]; test: Binding affinity to N-terminal GST-tagged recombinant human KRAS G12C mutant (1 to 169 residues) expressed in Escherichia coli at 200 uM by STD-NMR analysis
Homo sapiens [6] = species on record: Homo sapiens; test: Stabilization of N-terminal His10-tagged 15N-labeled recombinant human KRAS G12C/C118S mutant (1 to 169 residues) expressed in Escherichia coli/N-terminal His10-tagged wild-type recombinant human SOS1 catalytic domain (564 to 1049 residues) expressed in Escherichia coli at 1 mM incubated for 30 mins by 2D-NMR analysis
[7] = biological target: T1, Son of sevenless homolog 1 (Homo sapiens); test: Binding affinity to N-terminal His10-tagged wild-type recombinant human SOS1 catalytic domain (564 to 1049 residues) expressed in Escherichia coli at 200 uM by STD-NMR analysis

| Activity [1] | Activity (Homo sapiens [2]) | Activity [3] | Activity (Homo sapiens [4]) | Activity [5] | Activity (Homo sapiens [6]) | Activity [7] | SMILES |
| --- | --- | --- | --- | --- | --- | --- | --- |
| 50% | – | – | – | – | – | – | C=CC(=O)N1CC(N2CCN(C(=O)CNc3cc(C4(C)CC4)c(Cl)cc3O)CC2)C1 |
| – | Active | Active | Active | inactive | Active | inactive | NCc1nn(-c2ccccc2)c2c1CCC2 |
